pIC50: −log10 of the molar value. ≈ marks a conversion by molar mass, not a printed value. Calls of active or inactive are those of the source. The calls are words filed in the database; no cut-off is given here.
What was measured:
[1] = test system: Mycobacterium avium; test: Antimycobacterial activity against INH/RIF/OFX resistant Mycobacterium avium 330/88 after 14 days; format: functional; conditions: 330/88, 336 h
[2] = test system: Mycobacterium kansasii; test: Antimycobacterial activity against Mycobacterium kansasii 235/80 after 7 days; format: functional; conditions: 235/80, 168 h
[3] = molecular target: T1, Enoyl-[acyl-carrier-protein] reductase [NADH] (Mycobacterium tuberculosis) (UniProt P9WGR1); test: Inhibition of Mycobacterium tuberculosis H37Rv InhA assessed as reduction of trehalose dimycolate synthesis at 4 to 8 uM preincubated for 24 hrs followed by [14C]acetate addition and measured after 24 hrs by TLC analysis
T1 sequence (whole entry): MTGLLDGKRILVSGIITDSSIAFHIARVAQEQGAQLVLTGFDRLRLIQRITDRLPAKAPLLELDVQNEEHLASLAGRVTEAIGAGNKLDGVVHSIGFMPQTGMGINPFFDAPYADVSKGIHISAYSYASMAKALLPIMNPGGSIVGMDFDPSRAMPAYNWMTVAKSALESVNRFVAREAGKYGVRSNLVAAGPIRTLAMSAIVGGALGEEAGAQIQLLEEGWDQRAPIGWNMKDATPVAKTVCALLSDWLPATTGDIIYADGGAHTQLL

[4] = test system: Mycobacterium tuberculosis; test: Antimycobacterial activity against Mycobacterium tuberculosis H37Rv over producing InhA after 25 days by drop dilution method; format: functional, organism-based
[5] = molecular target: T1, Enoyl-[acyl-carrier-protein] reductase [NADH] (Mycobacterium tuberculosis); test: Inhibition of Mycobacterium tuberculosis H37Rv InhA assessed as reduction of methoxy and keto mycolic acid synthesis at 4 to 8 uM preincubated for 24 hrs followed by [14C]acetate addition and measured after 24 hrs by TLC analysis
[6] = molecular target: T1, Enoyl-[acyl-carrier-protein] reductase [NADH] (Mycobacterium tuberculosis); test: Inhibition of Mycobacterium tuberculosis H37Rv InhA assessed as reduction of trehalose monomycolate synthesis at 4 to 8 uM preincubated for 24 hrs followed by [14C]acetate addition and measured after 24 hrs by TLC analysis
[7] = test system: Mycobacterium tuberculosis; test: Antimycobacterial activity against Mycobacterium tuberculosis H37Rv after 25 days by drop dilution method; format: functional, organism-based
[8] = test system: Mycobacterium avium; test: Antimycobacterial activity against INH/RIF/OFX resistant Mycobacterium avium 330/88 after 21 days; format: functional; conditions: 330/88, 504 h
[9] = molecular target: T1, Enoyl-[acyl-carrier-protein] reductase [NADH] (Mycobacterium tuberculosis); test: Inhibition of Mycobacterium tuberculosis H37Rv InhA assessed as reduction of alpha mycolic acid synthesis at 4 to 8 uM preincubated for 24 hrs followed by [14C]acetate addition and measured after 24 hrs by TLC analysis
[10] = Selectivity index, ratio of IC50 for human HepG2 cells to MIC for Mycobacterium tuberculosis H37Rv after 14 days; format: toxicity; conditions: read-out: Selectivity Index
Summary of the method: (§1)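 SI is calculated as HepG2 IC50 divided by MIC. HepG2 cells (passage 2-4) were grown in EMEM with 10% FBS, L-glutamine and non-essential amino acids. Compounds in DMSO were tested in triplicate at eight concentrations, and viability was read by MTS tetrazolium reduction. IC50 is the concentration reducing viability to 50% of control. 10% DMSO served as the 0% viability control.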

[11] = molecular target: T1, Enoyl-[acyl-carrier-protein] reductase [NADH] (Mycobacterium tuberculosis); test: Inhibition of Mycobacterium tuberculosis H37Rv InhA assessed as reduction of phosphatidylethanolamine synthesis at 4 to 8 uM preincubated for 24 hrs followed by [14C]acetate addition and measured after 24 hrs by TLC analysis
[12] = molecular target: T1, Enoyl-[acyl-carrier-protein] reductase [NADH] (Mycobacterium tuberculosis); test: Inhibition of Mycobacterium tuberculosis H37Rv InhA assessed as reduction of methyl esters of fatty acid synthesis at 4 to 8 uM preincubated for 24 hrs followed by [14C]acetate addition and measured after 24 hrs by TLC analysis
[13] = test system: HepG2; test: Cytotoxicity against human HepG2 cells assessed as reduction in cell viability by MTS assay; format: cell-based
Summary of the method: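 HepG2 human hepatocellular carcinoma cells (passage 2-4) were cultured in Eagle's MEM with 10% FBS, 1% L-glutamine and non-essential amino acids. Compounds were dissolved in DMSO and tested in triplicate at eight concentrations. Viability was read by colorimetric MTS tetrazolium reduction. Controls were 100% viability and 0% viability (10% DMSO). IC50 is the concentration reducing viability to 50% of control.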

[14] = test system: Mycobacterium kansasii; test: Antimycobacterial activity against Mycobacterium kansasii 235/80 after 14 days; format: functional; conditions: 235/80, 336 h
[15] = test system: Mycobacterium kansasii; test: Antimycobacterial activity against Mycobacterium kansasii 6509/96 after 21 days; format: functional; conditions: 6509/96, 504 h
[16] = molecular target: T1, Enoyl-[acyl-carrier-protein] reductase [NADH] (Mycobacterium tuberculosis); test: Inhibition of Mycobacterium tuberculosis H37Rv InhA assessed as reduction of cardiolipin synthesis at 4 to 8 uM preincubated for 24 hrs followed by [14C]acetate addition and measured after 24 hrs by TLC analysis
[17] = test system: Mycobacterium kansasii; test: Antimycobacterial activity against Mycobacterium kansasii 6509/96 after 7 days; format: functional; conditions: 6509/96, 168 h
[18] = test system: Mycobacterium tuberculosis; test: Antimycobacterial activity against Mycobacterium tuberculosis H37Rv after 21 days; format: functional; conditions: 504 h
[19] = test system: Mycobacterium kansasii; test: Antimycobacterial activity against Mycobacterium kansasii 6509/96 after 14 days; format: functional; conditions: 6509/96, 336 h
[20] = test system: Mycobacterium kansasii; test: Antimycobacterial activity against Mycobacterium kansasii 235/80 after 21 days; format: functional; conditions: 235/80, 504 h
[21] = test system: Mycobacterium tuberculosis; test: Antimycobacterial activity against Mycobacterium tuberculosis H37Rv after 14 days; format: functional; conditions: 336 h
[22] = molecular target: T1, Enoyl-[acyl-carrier-protein] reductase [NADH] (Mycobacterium tuberculosis); test: Inhibition of Mycobacterium tuberculosis H37Rv InhA assessed as reduction of trehalose monomycolate synthesis at 36.5 uM preincubated for 1 hr followed by [14C]glucose addition and measured after 24 hrs by TLC analysis
[23] = Selectivity index, ratio of IC50 for human HepG2 cells to MIC for Mycobacterium kansasii 6509/96; format: toxicity; conditions: read-out: Selectivity Index; summary of the method: as §1
[24] = Selectivity index, ratio of IC50 for human HepG2 cells to MIC for Mycobacterium kansasii 235/80; format: toxicity; conditions: read-out: Selectivity Index; summary of the method: as §1
[25] = molecular target: T1, Enoyl-[acyl-carrier-protein] reductase [NADH] (Mycobacterium tuberculosis); test: Inhibition of Mycobacterium tuberculosis H37Rv InhA assessed as reduction of trehalose dimycolate synthesis at 36.5 uM preincubated for 1 hr followed by [14C]glucose addition and measured after 24 hrs by TLC analysis
[26] = molecular target: T1, Enoyl-[acyl-carrier-protein] reductase [NADH] (Mycobacterium tuberculosis); test: Inhibition of Mycobacterium tuberculosis H37Rv InhA assessed as reduction of alpha mycolic acid synthesis at 40 uM preincubated for 1 hr followed by [14C]glucose addition and measured after 24 hrs by TLC analysis
[27] = molecular target: T1, Enoyl-[acyl-carrier-protein] reductase [NADH] (Mycobacterium tuberculosis); test: Inhibition of Mycobacterium tuberculosis H37Rv InhA assessed as reduction of trehalose dimycolate synthesis at 40 uM preincubated for 1 hr followed by [14C]glucose addition and measured after 24 hrs by TLC analysis
[28] = molecular target: T1, Enoyl-[acyl-carrier-protein] reductase [NADH] (Mycobacterium tuberculosis); test: Inhibition of Mycobacterium tuberculosis H37Rv InhA assessed as reduction of cardiolipin synthesis at 40 uM preincubated for 1 hr followed by [14C]glucose addition and measured after 24 hrs by TLC analysis
[29] = test system: Mycobacterium tuberculosis; test: Effect on short chain fatty acid acid synthesis in Mycobacterium tuberculosis H37Rv at 40 uM preincubated for 1 hr followed by [14C]glucose addition and measured after 24 hrs by TLC analysis; format: functional, organism-based
[30] = molecular target: T1, Enoyl-[acyl-carrier-protein] reductase [NADH] (Mycobacterium tuberculosis); test: Inhibition of Mycobacterium tuberculosis H37Rv InhA assessed as reduction of methyl esters of fatty acid synthesis at 40 uM preincubated for 1 hr followed by [14C]glucose addition and measured after 24 hrs by TLC analysis
[31] = molecular target: T1, Enoyl-[acyl-carrier-protein] reductase [NADH] (Mycobacterium tuberculosis); test: Inhibition of Mycobacterium tuberculosis H37Rv InhA assessed as reduction of methoxy and keto mycolic acid synthesis at 40 uM preincubated for 1 hr followed by [14C]glucose addition and measured after 24 hrs by TLC analysis
[32] = molecular target: T1, Enoyl-[acyl-carrier-protein] reductase [NADH] (Mycobacterium tuberculosis); test: Inhibition of Mycobacterium tuberculosis H37Rv InhA assessed as reduction of trehalose monomycolate synthesis at 40 uM preincubated for 1 hr followed by [14C]glucose addition and measured after 24 hrs by TLC analysis
[33] = molecular target: T1, Enoyl-[acyl-carrier-protein] reductase [NADH] (Mycobacterium tuberculosis); test: Inhibition of Mycobacterium tuberculosis H37Rv InhA assessed as reduction of phosphatidylethanolamine synthesis at 40 uM preincubated for 1 hr followed by [14C]glucose addition and measured after 24 hrs by TLC analysis

SMILES	MIC [1] [µM]	MIC [2] [µM]	Activity [4]	Activity [7]	MIC [8] [µM]	selectivity ratio at 336 h [10]	pIC50 [13]	MIC [14] [µM]	MIC [15] [µM]	MIC [17] [µM]	MIC [18] [µM]	MIC [19] [µM]	MIC [20] [µM]	MIC [21] [µM]	selectivity ratio [23]	selectivity ratio [24]	also measured
CCCCCCCCCCCCNc1nnc(-c2ccncc2)o1	8 (≈ 2.64 µg/mL)	125 (≈ 41.3 µg/mL)	Active	Active	16 (≈ 5.29 µg/mL)	> 6.25	< 4.30	125 (≈ 41.3 µg/mL)	125 (≈ 41.3 µg/mL)	125 (≈ 41.3 µg/mL)	8 (≈ 2.64 µg/mL)	125 (≈ 41.3 µg/mL)	125 (≈ 41.3 µg/mL)	4 (≈ 1.32 µg/mL)	–	–	inhibition [3]: inactive; inhibition [5]: inactive; inhibition [6]: inactive; inhibition [9]: inactive; inhibition [11]: inactive; inhibition [12]: inactive; inhibition [16]: inactive
NNC(=O)c1ccncc1 [ISONIAZID]	> 250	> 250	–	–	> 250	> 5000	< 2.30	> 250	8 (≈ 1.1 µg/mL)	8 (≈ 1.1 µg/mL)	1 (≈ 0.137 µg/mL)	8 (≈ 1.1 µg/mL)	> 250	0.5 (≈ 0.0686 µg/mL)	> 625	> 625	inhibition [22]: Active; inhibition [25]: Active
CNC(=O)NNC(=O)c1ccncc1	> 1000	1000 (≈ 194 µg/mL)	inactive	inactive	> 1000	> 5000	< 2.30	> 1000	1000 (≈ 194 µg/mL)	500 (≈ 97.1 µg/mL)	1 (≈ 0.194 µg/mL)	500 (≈ 97.1 µg/mL)	> 1000	0.5 (≈ 0.0971 µg/mL)	–	–	inhibition [26]: Active; inhibition [27]: Active; inhibition [28]: Active; Activity [29]: inactive; inhibition [30]: Active; inhibition [31]: Active; inhibition [32]: Active; inhibition [33]: Active
CCCCCNC(=O)NNC(=O)c1ccncc1	> 1000	62.5 (≈ 15.6 µg/mL)	–	–	> 1000	> 500	< 2.40	125 (≈ 31.3 µg/mL)	125 (≈ 31.3 µg/mL)	125 (≈ 31.3 µg/mL)	8 (≈ 2 µg/mL)	125 (≈ 31.3 µg/mL)	125 (≈ 31.3 µg/mL)	8 (≈ 2 µg/mL)	> 32	> 32	–
CCCNC(=O)NNC(=O)c1ccncc1	250 (≈ 55.6 µg/mL)	4 (≈ 0.889 µg/mL)	–	–	500 (≈ 111 µg/mL)	> 5000	< 2.30	8 (≈ 1.78 µg/mL)	8 (≈ 1.78 µg/mL)	4 (≈ 0.889 µg/mL)	1 (≈ 0.222 µg/mL)	8 (≈ 1.78 µg/mL)	16 (≈ 3.56 µg/mL)	1 (≈ 0.222 µg/mL)	> 312	> 312	–
CCNC(=O)NNC(=O)c1ccncc1	1000 (≈ 208 µg/mL)	32 (≈ 6.66 µg/mL)	–	–	> 1000	> 2000	< 2.40	62.5 (≈ 13 µg/mL)	62.5 (≈ 13 µg/mL)	32 (≈ 6.66 µg/mL)	2 (≈ 0.416 µg/mL)	62.5 (≈ 13 µg/mL)	62.5 (≈ 13 µg/mL)	1 (≈ 0.208 µg/mL)	> 64	> 64	–
